Assay: Tested for inhibition of Uridine Phosphorylase (UrdPase) in murine liver
Method in brief: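 Mouse liver enzyme in a radiochemical assay: [2-¹⁴C]uridine (170 µM, 7.1 µCi/µmol) converted to [2-¹⁴C]uracil in 20 mM potassium phosphate pH 8.0, 1 mM EDTA, 1 mM dithiothreitol, with or without inhibitor. Incubated 30 min at 37 °C, stopped by heating 1 min at 100 °C. Uridine and uracil separated by TLC. Enzyme amount set to give 10% conversion uninhibited.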

Row | SMILES | IC50 [nM]
1 | O=c1[nH]c(=O)n(COC(CO)CO)cc1Cc1cccc(Oc2cccc(F)c2)c1 | 8.2
2 | O=c1[nH]c(=O)n(COC(CO)CO)cc1Cc1cccc(Oc2ccc(F)cc2)c1 | 22
3 | O=c1[nH]c(=O)n(COCCO)cc1Cc1cccc(Oc2ccccc2)c1 | 14
4 | O=c1[nH]c(=O)n(COC(CO)CO)cc1Cc1cccc(Oc2ccccc2)c1 | 10
5 | O=c1[nH]c(=O)n(COCCO)cc1Cc1cccc(Oc2ccc(Cl)cc2)c1 | 84
6 | COc1cccc(Oc2cccc(Cc3cn(COCCO)c(=O)[nH]c3=O)c2)c1 | 31
7 | O=c1[nH]c(=O)n(COCCO)cc1Cc1cccc(Oc2cccc(Cl)c2)c1 | 15
8 | O=c1[nH]c(=O)n(COCCO)cc1Cc1cccc(Oc2ccc(F)cc2)c1 | 98
9 | O=c1[nH]c(=O)n(COC(CO)CO)cc1Cc1cccc(Oc2cccc(Cl)c2)c1 | 1.4
10 | N#Cc1cccc(Oc2cccc(Cc3cn(COCCO)c(=O)[nH]c3=O)c2)c1 | 5.9
11 | COc1ccc(Oc2cccc(Cc3cn(COCCO)c(=O)[nH]c3=O)c2)cc1 | 210
12 | O=c1[nH]c(=O)n(COCCO)cc1Cc1cccc(Oc2cccc(F)c2)c1 | 14
13 | Cc1cccc(Oc2cccc(Cc3cn(COCCO)c(=O)[nH]c3=O)c2)c1 | 13
14 | O=c1[nH]c(=O)n(COCCO)cc1Cc1cccc(Oc2cccc(C(F)(F)F)c2)c1 | 32

Source: ChEMBL document CHEMBL1129991, “Inhibition of uridine phosphorylase. Synthesis and structure-activity relationships of aryl-substituted 1-((2-hydroxyethoxy)methyl)-5-(3-phenoxybenzyl)uracil” (J Med Chem, 1997)
